This is a sample that favours compounds with a hit; in the whole collection about 3.9% have one here.
m5-HT2A agonist – mouse HTR2A agonism via beta-arrestin recruitment; P35363; CHO-K1 mHTR2A beta-arrestin complementation, luminescence; percent of 30 µM serotonin response; activation, % at 7.6 µM; 0.66% of 360,000 active; AID 624169;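 active = activation above a run cutoff, the mean activation of all tested compounds plus 3 SD, cut at about 14% in these data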;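 note: 0% = plate median of compound wells and 100% = 30 µM serotonin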
M1 antag – blocks human M1 muscarinic receptor; P11229; AID 588852; 1.3% of 360,000 active; CHO-K1 hM1, Fluo-8 calcium fluorescence, ACh EC80 antagonist; inhibition, % at 3 µM;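 active = percent inhibition above its own plate's cutoff, namely the mean of that plate's compound wells plus 3 SD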;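 note: peak over basal fluorescence ratio during 140 s after agonist addition; 0% = ACh EC80 plus DMSO and 100% = DMSO alone without agonist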
M1 PAM – human CHRM1 positive allosteric modulation; P11229; CHO-K1 hM1, Fluo-8 calcium fluorescence, ACh EC20; 0% = ACh EC20, 100% = maximal ACh; activation, % at 3 µM; 0.088% of 360,000 active; AID 588819; in the data active = activation above about 19%, passing the limit was not always enough
CHRM1 agonist – activates human CHRM1 receptor; activation, % at 3 µM; P11229; CHO-K1 hM1, Fluo-8 calcium fluorescence, agonist mode; 0% DMSO, 100% acetylcholine EC100; 0.33% of 360,000 active; AID 588814;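 active = activation above the run's mean compound activation plus 3 SD, cut at about 16% in these data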;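 note: peak over basal fluorescence ratio within a 140 s kinetic read after compound addition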
TAAR1 antagonist – antagonists of human TAAR1; inhibition, % at 3 µM; AID 624466; CHO RD-HGA16 TAAR1, Fluo-8 calcium fluorescence, antagonist; 1.5% of 360,000 active;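 active = inhibition above a per-plate cutoff, the mean inhibition of test compounds on that plate plus 3 SD, cut at about 49% in these data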;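 note: 0% = DMSO plus EC80 beta-PEA response and 100% = DMSO alone without agonist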
Target sequence (Q96RJ0 whole entry, looked up): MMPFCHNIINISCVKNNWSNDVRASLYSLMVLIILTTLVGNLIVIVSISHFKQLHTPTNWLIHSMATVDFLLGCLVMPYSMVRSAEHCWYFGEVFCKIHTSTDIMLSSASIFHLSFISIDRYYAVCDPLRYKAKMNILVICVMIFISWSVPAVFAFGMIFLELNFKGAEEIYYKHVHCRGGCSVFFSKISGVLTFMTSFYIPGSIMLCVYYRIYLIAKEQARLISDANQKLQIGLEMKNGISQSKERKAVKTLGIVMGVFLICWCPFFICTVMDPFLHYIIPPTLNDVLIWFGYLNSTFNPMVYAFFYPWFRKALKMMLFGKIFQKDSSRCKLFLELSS
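Material: RD-HGA16 CHO cells with stable hTAAR1 and Gα16; Dosing: single nominal final test compound concentration of 3 µM; Schedule: seeding 17-24 h prior, 75-min 37 °C, 30-min RT dye loading; Detection: kinetic Fluo-8 calcium fluorescence measurement; Measure: % inhibition from peak post-agonist over basal fluorescence ratio; Benchmarks: vehicle and agonist controls.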
TAAR1 ag – human TAAR1 agonism; Q96RJ0; CHO RD-HGA16 TAAR1, Fluo-8 calcium fluorescence; vehicle wells 0%, saturating PEA agonist 100%; activation, % at 3 µM; 0.99% of 360,000 active; AID 624467;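 active = activation above the mean activation of all test compounds in the run plus 3 SD, cut at about 38% in these data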
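System: CHO-derived RD-HGA16 cells with stable Gα16 and human TAAR1 / Times: 17-24 h plating, Fluo-8 75 min 37 °C, 30 min RT / Technique: calcium-sensitive Fluo-8 signal, excitation 470-495, emission 515-575 nm / Measure: % activation relative to PEA EC100 response / Benchmarks: DMSO and PEA EC100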
The depositor's hits bear a star; x = not tested or not shown.

SMILES	m5-HT2A agonist	M1 antag	M1 PAM	CHRM1 agonist	TAAR1 antagonist	TAAR1 ag
OC[C@@H]1CN(Cc2ccc(-c3ccccc3)cc2)C[C@H](n2cnc3c(NCc4ccco4)ncnc32)O1	18*	19	1	6	45	22
CCC(C)C(=O)Nc1ccc(S(=O)(=O)N2CCCC2)cc1 (stereo not drawn)	0	-10	13	-6	-13	13
CN1CCCCC(NC(=O)c2ccc(F)cc2)C1=O (stereo not drawn)	x	x	x	x	-3	1
N#CCSc1nc2c(cc1C#N)CCCC2	3	-11	5	-6	-3	2
COC(=O)c1cccc(NC(=O)CSc2nnc(COc3cccc(C)c3)n2C)c1	1	-6	5	-2	21	12
COc1ccc(C(=O)Nc2ccccc2C(=O)NCc2ccco2)cc1OC	-2	20*	-12	1	54*	17
O=C(c1cccc(S(=O)(=O)N2CCOCC2)c1)N1CCC(Cc2ccccc2)CC1	-3	-7	9	-6	-15	12
Cc1ccc(OCC(=O)NNC(=S)NC(=O)C2CCCCC2)c(C)c1	-2	2	-1	20*	x	x
CC1(Cc2ccccc2OC(F)(F)F)C(=O)Nc2ccc(OC(F)(F)F)cc21 (stereo not drawn)	12	-16	8	-3	7	-1
CCn1cc(CN2CCC(n3nccc3NC(=O)C(OC)c3ccccc3)CC2)cn1 (stereo not drawn)	2	-13	10	-3	-10	1
Cc1c(C)c2c(OCC(=O)Nc3ccc(CCO)cc3)cc3c(c2oc1=O)CCC(C)(C)O3	4	9	-10	-7	51*	2
CCCC(=O)OC[C@H]1CN(C2CCCC2)S(=O)(=O)c2c(Oc3ccc(F)cc3OC)cccc2O1	x	x	x	x	-10	1
O=C(O)c1cccc(Nc2ccc3nonc3c2[N+](=O)[O-])c1	-2	17	-4	-1	-12	0
COc1ccc(NC(=O)CCc2nc3ccccc3s2)c(OC)c1	3	-3	2	-2	-2	2
Cc1cccc(CCNC(=O)C2CCN(S(=O)(=O)c3c(C)noc3C)CC2)c1	1	-13	6	-1	-13	2
C[C@@H]1CN([C@@H](C)CO)C(=O)Cc2cc(NC(=O)C3CCCCC3)ccc2O[C@H]1CN(C)S(=O)(=O)c1ccccc1	2	23	-12	-11	-2	6
CC[C@H](C)[C@H]1CNC(=O)C(=O)N1CC1CCN(CC2CCC(C)CC2)CC1 (stereo partly drawn)	-1	-9	4	-10	6	0
COc1cc(NC(=O)c2ccc(S(=O)(=O)N(C)c3ccccc3)cc2)cc(OC)c1	-1	-1	-5	-2	51*	0
Cc1cccc(NC(=O)C(C)N2C(=O)c3ccccc3S2(=O)=O)n1 (stereo not drawn)	8	28*	-12	-1	14	0
CCCCN1C(=O)/C(=C/C=C2\Oc3ccccc3N2CC)SC1=S	7	43*	-8	28*	90*	180*
Nc1ncnc2c1ncn2C1CCCC1	2	-6	-3	-2	-13	0
COc1cc(/C=C/c2ccc3cccc(OC)c3n2)c(OC(C)=O)c([N+](=O)[O-])c1	2	16	-9	-3	49*	7
COc1cccc(C2=NOC(C(=O)NCc3ccccn3)C2)c1 (stereo not drawn)	3	1	7	-2	-22	45*
CC(=O)Nc1ccc(NC(=O)COC(=O)c2cc([N+](=O)[O-])ccc2N2CCOCC2)cc1	-8	-4	3	-2	-15	1
COc1ccc(Nc2c(-c3ccco3)nc3cccc(C)n23)cc1	-3	-1	6	-4	-15	39*
SMILES	m5-HT2A agonist	M1 antag	M1 PAM	CHRM1 agonist	TAAR1 antagonist	TAAR1 ag
CN1/C(=C\C(=O)COC(=O)c2ccco2)C(C)(C)c2ccccc21	-4	-3	7	-2	-11	7
Cc1noc(C(=O)Nc2ccc(F)c(Cl)c2)c1Cl	0	83*	-30	-7	0	0
CC1CCN(CC(=O)N2c3ccccc3CC2C)CC1 (stereo not drawn)	-2	-9	7	-8	-4	0
CN(c1cccc(NC(=O)CN(c2ccc(Cl)c(Cl)c2)S(=O)(=O)c2ccccc2)c1)S(C)(=O)=O	-4	16	-13	-1	57*	9
COC(=O)c1cc(NC(=O)CN(c2ccc(OC)cc2)S(=O)(=O)c2ccc(F)cc2)ccc1Cl	-7	4	-1	-3	53*	7
O=C(CC(c1ccc(F)cc1)c1ccco1)N1CCOCC1 (stereo not drawn)	0	13	28*	-3	-12	4
CC(C)C[C@@H](CN1CCC[C@H]1CN1C(=O)C(=O)NC[C@@H]1Cc1ccc(O)cc1)N1C[C@H](Cc2ccccc2)N(CC2CCCCC2)C(=O)C1=O	-2	x	x	x	-18	1
Cc1ccc(OCCCCNC2CCCC(C)C2C)c(C)c1 (stereo not drawn)	-7	48*	-32	-14	-3	24
[O-][n+]1c2ccccc2[n+]([O-])c2cc(O)ccc21	-9	-12	9	-3	-26	4
COc1ccc(C(CNC(=O)c2cccc(S(=O)(=O)N3CCc4ccccc43)c2)N(C)C)cc1 (stereo not drawn)	-5	12	-15	-5	9	3
COc1ccc(C(=O)NC(=S)Nc2ccc(CN3CCOCC3)cc2)cc1Cl	-4	11	-12	1	45	12
CC(C)(C)OC(=O)C[C@@H]1C/C=C\C[C@@H](CC(=O)N(CCO)Cc2ccccc2)C(=O)NC[C@H](c2ccccc2)OC1=O	-3	26	-11	-1	63*	23
CCc1nc2ccc(C(=O)Nc3cc(-c4ccccc4)ccc3OC)cn2c1N(C)Cc1nccs1	-6	29	-15	-2	54*	6
O=C(NNC(=O)c1ccccc1OCc1ccccc1)c1ccccc1O	6	4	-5	0	-5	-1
CC(=O)NCCn1c(SCC(=O)NCCc2ccc(S(N)(=O)=O)cc2)nc2ccccc2c1=O	-2	-8	10	-2	-6	7
COC(=O)c1cc2ccsc2n1Cc1nc(-c2ccc(OC)cc2)oc1C	-4	45*	-34	-10	-28	1
Cc1cc(NC(=O)CS(=O)c2cn(Cc3cccc(Cl)c3)c3ccccc23)no1 (stereo not drawn)	0	-6	3	23*	25	6
COc1ccccc1CNc1nc(NCCOc2ccccc2Cl)c2sccc2n1	-12	14	-11	0	34	3
